Source: ChEMBL document CHEMBL3997769, “Discovery and preclinical evaluation of 7-benzyl-N-(substituted)-pyrrolo[3,2-d]pyrimidin-4-amines as single agents with microtubule targeting effects along with triple-acting angiokinase inhibition as antitumor agents” (Bioorg Med Chem, 2017)
The source made the active and inactive calls. The calls are words filed in the database; no cut-off is given here.

Legend:
SF-295 = test: Growth inhibition of human SF295 cells incubated for 48 hrs by sulforhodamine B assay; format: functional; conditions: SF-295, 48 h
SW-620 = test: Growth inhibition of human SW620 cells incubated for 48 hrs by sulforhodamine B assay; format: functional; conditions: SW-620, 48 h
Mus musculus [1] = test: Toxicity in Balb/cJ mouse assessed as body weight loss administered three times weekly measured every 2 days during compound dosing; conditions: in vivo, 48 h
Method in brief: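 Female BALB/cJ mice, 8 weeks old, bearing orthotopic 4T1-Luc2-GFP allografts (7,500 cells implanted in mammary fat pad #4). Dosing began one week after implantation: intraperitoneal, three times weekly, in 5% Pharmasolve plus 5% Solutol HS in normal saline. Body weight reported as percent change at day 40 versus starting weight, with n = 9–10 and one-way ANOVA against untreated controls.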

COLO 205 = test: Growth inhibition of human COLO205 cells incubated for 48 hrs by sulforhodamine B assay; format: functional; conditions: COLO 205, 48 h
NCI-H23 = test: Growth inhibition of human NCI-H23 cells incubated for 48 hrs by sulforhodamine B assay; format: functional; conditions: NCI-H23, 48 h
SK-MEL-28 = test: Growth inhibition of human SK-MEL-28 cells incubated for 48 hrs by sulforhodamine B assay; format: functional; conditions: SK-MEL-28, 48 h
RXF 393 = test: Growth inhibition of human RXF393 cells incubated for 48 hrs by sulforhodamine B assay; format: functional; conditions: RXF 393, 48 h
NCI-H322M = test: Growth inhibition of human NCI-H322M cells incubated for 48 hrs by sulforhodamine B assay; format: functional
U-251 = test: Growth inhibition of human U251 cells incubated for 48 hrs by sulforhodamine B assay; format: functional; conditions: U-251, 48 h
LOX IMVI = test: Growth inhibition of human LOXIMVI cells incubated for 48 hrs by sulforhodamine B assay; format: functional
UACC-62 = test: Growth inhibition of human UACC62 cells incubated for 48 hrs by sulforhodamine B assay; format: functional; conditions: UACC-62, 48 h
[2] = Inhibition of bovine brain tubulin assembly preincubated for 15 mins followed by GTP addition measured for 20 mins by spectrophotometric method; design: species or system Bos taurus
[3] = Solubility of the compound in water; format: physicochemical; conditions: buffer
Bos taurus = species: Bos taurus; test: Displacement of [3H]colchicine from bovine brain tubulin at 1 uM measured after 10 mins by liquid scintillation counting method relative to control
MCF7 = test: Growth inhibition of human MCF7 cells incubated for 48 hrs by sulforhodamine B assay; format: functional; conditions: MCF7, 48 h
KM12 = test: Growth inhibition of human KM12 cells incubated for 48 hrs by sulforhodamine B assay; format: functional; conditions: KM12, 48 h
OVCAR-8 = test: Growth inhibition of human OVCAR8 cells incubated for 48 hrs by sulforhodamine B assay; format: functional; conditions: OVCAR-8, 48 h
ACHN = test: Growth inhibition of human ACHN cells incubated for 48 hrs by sulforhodamine B assay; format: functional
HT-29 = test: Growth inhibition of human HT-29 cells incubated for 48 hrs by sulforhodamine B assay; format: functional; conditions: HT-29, 48 h
SK-OV-3 = test: Growth inhibition of human SKOV3 cells incubated for 48 hrs by sulforhodamine B assay; format: functional; conditions: SK-OV-3, 48 h
HOP-62 = test: Growth inhibition of human HOP62 cells incubated for 48 hrs by sulforhodamine B assay; format: functional; conditions: HOP-62, 48 h
786-0 = test: Growth inhibition of human 786-0 cells incubated for 48 hrs by sulforhodamine B assay; format: functional; conditions: 786-0, 48 h
CAKI-1 = test: Growth inhibition of human Caki1 cells incubated for 48 hrs by sulforhodamine B assay; format: functional; conditions: CAKI-1, 48 h
HCT-116 = test: Growth inhibition of human HCT116 cells incubated for 48 hrs by sulforhodamine B assay; format: functional; conditions: HCT-116, 48 h
HOP-92 = test: Growth inhibition of human HOP92 cells incubated for 48 hrs by sulforhodamine B assay; format: functional; conditions: HOP-92, 48 h
NCI-H226 = test: Growth inhibition of human NCI-H226 cells incubated for 48 hrs by sulforhodamine B assay; format: functional; conditions: NCI-H226, 48 h
SNB-75 = test: Growth inhibition of human SNB75 cells incubated for 48 hrs by sulforhodamine B assay; format: functional; conditions: SNB-75, 48 h
NCI-H460 = test: Growth inhibition of human NCI-H460 cells incubated for 48 hrs by sulforhodamine B assay; format: functional; conditions: NCI-H460, 48 h
Mus musculus [4] = test: Toxicity in Balb/cJ mouse implanted with luciferase/GFP-tagged mouse 4T1 cells assessed as body weight change at 50 mg/kg, ip administered three times weekly measured at day 40 post dose; format: organism-based; conditions: in vivo
CCRF-CEM = test: Growth inhibition of human CCRF-CEM cells incubated for 48 hrs by sulforhodamine B assay; format: functional
MDA-MB-468 = test: Growth inhibition of human MDA-MB-468 cells incubated for 48 hrs by sulforhodamine B assay; format: functional; conditions: MDA-MB-468, 48 h
NCI/ADR-RES = test: Growth inhibition of human NCI/ADR-RES cells incubated for 48 hrs by sulforhodamine B assay; format: functional
HL-60(TB) = test: Growth inhibition of human HL-60(TB) cells incubated for 48 hrs by sulforhodamine B assay; format: functional; conditions: HL-60, 48 h
SR = test: Growth inhibition of human SR cells incubated for 48 hrs by sulforhodamine B assay; format: functional
K562 = test: Growth inhibition of human K562 cells incubated for 48 hrs by sulforhodamine B assay; format: functional; conditions: K562, 48 h
HeLa = test: Growth inhibition of human HeLa cells measured after 96 hrs by sulforhodamine B assay; format: functional, cell-based
Method in brief: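 Exposed 96 h to varying compound concentrations in 0.5% DMSO. Cell protein measured by sulforhodamine B; IC50 = concentration halving the increase in cell protein versus untreated cultures.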

HCC 2998 = test: Growth inhibition of human HCC2998 cells incubated for 48 hrs by sulforhodamine B assay; format: functional; conditions: HCC 2998, 48 h
4T1 = test: Antitumor activity against luciferase/GFP-tagged mouse 4T1 cells implanted in Balb/CJ mouse assessed as reduction in primary tumor growth at 50 mg/kg, ip administered three times in a week; format: functional, organism-based
SK-MEL-2 = test: Growth inhibition of human SK-MEL-2 cells incubated for 48 hrs by sulforhodamine B assay; format: functional; conditions: SK-MEL-2, 48 h
OVCAR-5 = test: Growth inhibition of human OVCAR5 cells incubated for 48 hrs by sulforhodamine B assay; format: functional; conditions: OVCAR-5, 48 h
RPMI-8226 = test: Growth inhibition of human RPMI8226 cells incubated for 48 hrs by sulforhodamine B assay; format: functional; conditions: RPMI-8226, 48 h
MOLT-4 = test: Growth inhibition of human MOLT4 cells incubated for 48 hrs by sulforhodamine B assay; format: functional; conditions: MOLT-4, 48 h
A498 = test: Growth inhibition of human A498 cells incubated for 48 hrs by sulforhodamine B assay; format: functional; conditions: A498, 48 h
SN12C = test: Growth inhibition of human SN12C cells incubated for 48 hrs by sulforhodamine B assay; format: functional

COc1ccc(N(C)c2nc(C)nc3c(Cc4ccccc4)cn(C)c23)cc1.Cl
GI50 (SF-295): 30.4 nM
GI50 (SW-620): 38.4 nM
MTD (Mus musculus [1]): 50 mg/kg
GI50 (COLO 205): 26.3 nM
GI50 (NCI-H23): 45.8 nM
GI50 (SK-MEL-28): 48.7 nM
GI50 (RXF 393): 25.4 nM
GI50 (NCI-H322M): 73.6 nM
GI50 (U-251): 44.3 nM
GI50 (LOX IMVI): 58.8 nM
GI50 (UACC-62): 475 nM
IC50 [2]: 480 nM
solubility [3]: Soluble
inhibition (Bos taurus): 73%
GI50 (MCF7): 33.3 nM
GI50 (KM12): 44.5 nM
GI50 (OVCAR-8): 49.1 nM
GI50 (ACHN): 172 nM
GI50 (HT-29): 35.1 nM
GI50 (SK-OV-3): 45.4 nM
GI50 (HOP-62): 47.8 nM
GI50 (786-0): 93.2 nM
GI50 (CAKI-1): 56.6 nM
GI50 (HCT-116): 35 nM
GI50 (HOP-92): 47.1 nM
GI50 (NCI-H226): 304 nM
GI50 (SNB-75): 27.8 nM
GI50 (NCI-H460): 38.7 nM
Activity (Mus musculus [4]): Non-Toxic
GI50 (CCRF-CEM): 33.5 nM
GI50 (MDA-MB-468): 30.1 nM
GI50 (NCI/ADR-RES): 32.8 nM
GI50 (HL-60(TB)): 26.8 nM
GI50 (SR): 33.8 nM
GI50 (K562): 33.7 nM
IC50 (HeLa): 14 nM
GI50 (HCC 2998): 71.1 nM
Activity (4T1): Active
GI50 (SK-MEL-2): 28.6 nM
GI50 (OVCAR-5): 269 nM
GI50 (RPMI-8226): 36.9 nM
GI50 (MOLT-4): 50.8 nM
GI50 (A498): 20.2 nM
GI50 (SN12C): 88.7 nM
